# Measured values: ChEMBL document CHEMBL1154962, “Novel 6-N-arylcarboxamidopyrazolo[4,3-d]pyrimidin-7-one derivatives as potential anti-cancer agents” (2010)
# Columns and labels:
# DU-145 [1] = experiment: Cytotoxicity against human DU145 cells at 100 uM after 2 days by sulforhodamine B assay; assay type: functional; conditions: DU-145, 48 h
# In short: (§1)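 Five human cancer lines (HT-29, DU-145, A-549, SK-MEL-2, SK-OV-3) seeded at 3–7 × 10³ cells/well; compounds at 100 µM added in duplicate; 37 °C, 5% CO₂, two days. Fixed with formalin, SRB stained, washed with 1% acetic acid, dye solubilized in 10 mM unbuffered Tris base; OD at 520 nm. Read-out is % inhibition.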
# [2] = target: T1, Aurora kinase A (Homo sapiens) (UniProt O14965); experiment: Inhibition of human Aurora A at 10 uM
# T1 sequence (whole entry): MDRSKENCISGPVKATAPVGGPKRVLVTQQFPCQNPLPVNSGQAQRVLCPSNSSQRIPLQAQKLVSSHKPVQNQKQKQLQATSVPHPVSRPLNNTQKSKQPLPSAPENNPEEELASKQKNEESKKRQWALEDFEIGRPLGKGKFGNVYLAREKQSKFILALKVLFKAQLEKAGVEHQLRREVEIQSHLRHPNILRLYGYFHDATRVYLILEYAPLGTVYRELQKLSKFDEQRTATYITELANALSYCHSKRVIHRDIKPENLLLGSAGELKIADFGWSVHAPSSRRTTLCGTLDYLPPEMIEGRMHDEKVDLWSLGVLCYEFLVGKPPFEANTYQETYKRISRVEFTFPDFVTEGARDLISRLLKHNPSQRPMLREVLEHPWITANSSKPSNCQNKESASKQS
# [3] = target: T1, Aurora kinase A (Homo sapiens); experiment: Inhibition of human Aurora A assessed as remaining enzyme activity at 10 uM; values are per cent of control
# [4] = target: Epidermal growth factor receptor (Homo sapiens) (UniProt P00533); experiment: Inhibition of human EGFR assessed as remaining enzyme activity at 10 uM; values are per cent of control
# HT-29 [5] = experiment: Growth inhibition of human HT-29 cells after 2 days by MTT assay; assay type: functional; conditions: HT-29, 48 h
# In short: (§2)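 HT-29 and DU-145 cells seeded at 5 × 10⁴ cells/mL; serial concentrations added in duplicate; 37 °C, 5% CO₂, two days. MTT dye (Cell Titer96) for up to 4 h at 37 °C, then solubilization/stop mix overnight at room temperature; OD at 570 nm. GI₅₀ = concentration giving 50% growth inhibition; mean ± SEM of three or more experiments; doxorubicin as internal standard.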
# [6] = target: Glycogen synthase kinase-3 beta (Homo sapiens) (UniProt P49841); experiment: Inhibition of human GSK3-beta at 10 uM
# HT-29 [7] = experiment: Cytotoxicity against human HT-29 cells at 100 uM after 2 days by sulforhodamine B assay; assay type: functional; conditions: HT-29, 48 h; in short: as §1
# DU-145 [8] = experiment: Growth inhibition of human DU145 cells after 2 days by MTT assay; assay type: functional; conditions: DU-145, 48 h; in short: as §2
# [9] = target: Glycogen synthase kinase-3 beta (Homo sapiens) (UniProt P49841); experiment: Inhibition of human GSK3-beta assessed as remaining enzyme activity at 10 uM; values are per cent of control
# [10] = target: Platelet-derived growth factor receptor alpha (Homo sapiens) (UniProt P16234); experiment: Inhibition of human PDGFRalpha assessed as remaining enzyme activity at 10 uM; values are per cent of control
# Chain of Platelet-derived growth factor receptor alpha (Homo sapiens) (P16234 whole entry): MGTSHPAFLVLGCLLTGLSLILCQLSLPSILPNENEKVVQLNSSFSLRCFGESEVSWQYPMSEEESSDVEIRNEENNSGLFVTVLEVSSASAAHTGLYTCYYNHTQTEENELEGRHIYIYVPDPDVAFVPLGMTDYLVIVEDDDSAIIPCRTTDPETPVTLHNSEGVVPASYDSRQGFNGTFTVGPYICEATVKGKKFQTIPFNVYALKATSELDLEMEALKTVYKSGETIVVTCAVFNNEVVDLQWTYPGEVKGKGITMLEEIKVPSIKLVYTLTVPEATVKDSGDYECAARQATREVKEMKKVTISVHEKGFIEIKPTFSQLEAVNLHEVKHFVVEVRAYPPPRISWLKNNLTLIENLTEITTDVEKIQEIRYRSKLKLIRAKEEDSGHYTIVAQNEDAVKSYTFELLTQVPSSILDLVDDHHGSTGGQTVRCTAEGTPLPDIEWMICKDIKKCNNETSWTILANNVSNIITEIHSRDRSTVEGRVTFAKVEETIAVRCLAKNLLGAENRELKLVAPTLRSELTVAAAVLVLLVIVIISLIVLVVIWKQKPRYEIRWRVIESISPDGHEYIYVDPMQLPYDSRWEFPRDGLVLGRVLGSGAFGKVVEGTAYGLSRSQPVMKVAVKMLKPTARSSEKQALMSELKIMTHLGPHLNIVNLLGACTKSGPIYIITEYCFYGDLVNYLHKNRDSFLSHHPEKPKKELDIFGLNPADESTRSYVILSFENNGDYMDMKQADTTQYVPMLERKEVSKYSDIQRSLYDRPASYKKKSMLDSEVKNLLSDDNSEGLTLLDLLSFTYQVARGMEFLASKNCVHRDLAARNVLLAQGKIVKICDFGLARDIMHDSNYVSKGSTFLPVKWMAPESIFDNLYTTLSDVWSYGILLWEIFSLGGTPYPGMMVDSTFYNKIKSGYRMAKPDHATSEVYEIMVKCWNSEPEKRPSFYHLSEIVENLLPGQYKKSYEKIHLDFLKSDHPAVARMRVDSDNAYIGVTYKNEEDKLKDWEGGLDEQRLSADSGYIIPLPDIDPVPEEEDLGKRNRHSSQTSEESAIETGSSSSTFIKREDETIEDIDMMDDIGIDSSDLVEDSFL
# Chain of Glycogen synthase kinase-3 beta (Homo sapiens) (P49841 whole entry, looked up): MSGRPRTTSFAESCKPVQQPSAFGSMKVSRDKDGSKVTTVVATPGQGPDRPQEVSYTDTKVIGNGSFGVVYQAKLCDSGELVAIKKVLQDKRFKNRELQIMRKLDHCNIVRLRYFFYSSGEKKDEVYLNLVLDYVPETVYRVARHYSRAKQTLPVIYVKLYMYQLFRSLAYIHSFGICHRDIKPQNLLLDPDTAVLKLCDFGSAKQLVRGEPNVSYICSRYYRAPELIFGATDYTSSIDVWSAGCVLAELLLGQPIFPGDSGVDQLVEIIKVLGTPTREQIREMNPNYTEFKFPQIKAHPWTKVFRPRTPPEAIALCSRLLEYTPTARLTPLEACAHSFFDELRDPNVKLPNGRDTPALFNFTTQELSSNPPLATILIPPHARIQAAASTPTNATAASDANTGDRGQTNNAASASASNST
# Chain of Epidermal growth factor receptor (Homo sapiens) (P00533 whole entry): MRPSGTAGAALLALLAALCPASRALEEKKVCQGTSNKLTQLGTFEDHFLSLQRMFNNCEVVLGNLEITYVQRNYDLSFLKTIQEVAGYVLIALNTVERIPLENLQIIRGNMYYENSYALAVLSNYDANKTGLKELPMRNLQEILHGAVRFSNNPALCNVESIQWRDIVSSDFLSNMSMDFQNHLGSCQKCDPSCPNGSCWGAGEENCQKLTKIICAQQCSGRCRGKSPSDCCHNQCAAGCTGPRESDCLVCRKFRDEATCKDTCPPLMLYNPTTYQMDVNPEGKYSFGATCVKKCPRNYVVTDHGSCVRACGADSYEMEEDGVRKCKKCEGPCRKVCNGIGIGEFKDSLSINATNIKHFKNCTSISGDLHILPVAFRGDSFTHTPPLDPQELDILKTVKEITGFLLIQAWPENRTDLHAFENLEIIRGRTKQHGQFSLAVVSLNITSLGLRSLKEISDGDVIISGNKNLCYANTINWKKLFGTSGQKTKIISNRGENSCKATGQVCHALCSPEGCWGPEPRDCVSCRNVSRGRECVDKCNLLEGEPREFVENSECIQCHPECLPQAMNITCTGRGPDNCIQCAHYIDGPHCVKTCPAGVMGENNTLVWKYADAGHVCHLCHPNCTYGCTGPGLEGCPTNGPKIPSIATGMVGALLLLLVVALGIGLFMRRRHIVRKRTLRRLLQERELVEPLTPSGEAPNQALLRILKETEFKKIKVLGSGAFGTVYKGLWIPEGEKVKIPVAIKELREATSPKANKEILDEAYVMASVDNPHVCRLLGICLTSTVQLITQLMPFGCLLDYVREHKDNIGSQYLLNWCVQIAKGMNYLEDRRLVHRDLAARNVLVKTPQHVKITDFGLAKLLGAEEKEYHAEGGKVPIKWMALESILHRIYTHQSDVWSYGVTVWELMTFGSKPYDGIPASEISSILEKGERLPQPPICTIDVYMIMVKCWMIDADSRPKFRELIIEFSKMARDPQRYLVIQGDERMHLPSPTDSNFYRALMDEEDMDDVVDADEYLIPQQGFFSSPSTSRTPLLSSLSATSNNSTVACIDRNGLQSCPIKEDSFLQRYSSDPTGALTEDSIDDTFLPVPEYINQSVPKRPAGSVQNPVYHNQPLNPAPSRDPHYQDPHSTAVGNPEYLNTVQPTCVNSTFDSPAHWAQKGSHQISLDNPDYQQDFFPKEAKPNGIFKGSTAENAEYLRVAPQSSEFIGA
Compound,inhibition at 100 µM (DU-145 [1]) [%],inhibition [2] [%],residual activity [3] [%],residual activity [4] [%],GI50 (HT-29 [5]) [µM],inhibition [6] [%],inhibition at 100 µM (HT-29 [7]) [%],GI50 (DU-145 [8]) [µM],residual activity [9] [%],residual activity [10] [%]
CCCCCc1nc2c(-c3ccc(Cl)cc3)n[nH]c2c(=O)n1NC(=O)c1ccccc1,88.7,91,9,76,2.26,92,90.1,22.1,8,99
Cc1cccc(C(=O)Nn2c(CC3CCCCC3)nc3c(-c4ccc(Cl)cc4)n[nH]c3c2=O)c1,85.9,82,18,85,0.44,89,88.7,1.07,11,95
CCCCCc1nc2c(-c3ccc(Cl)cc3)n[nH]c2c(=O)n1NC(=O)c1cccc(C)c1,88.8,93,7,82,5.37,94,90.5,12.9,6,92
